Assay results taken from ChEMBL document CHEMBL3779787, “Amorfrutin C Induces Apoptosis and Inhibits Proliferation in Colon Cancer Cells through Targeting Mitochondria” (J Nat Prod, 2016).
Activity calls are given as the source filed them. No cut-off for these calls is given here.

Columns and labels:
HT-29 [1] = assay: Induction of apoptosis in human HT-29 cells assessed as permanent opening of mitochondrial permeability transition pore at 30 uM after 30 mins calcein/CoCl2 staining-based fluorescence assay; type: functional, cell-based
How it was run: (§1)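 Trypsinized HT-29 (10^6 cells/mL) in HBSS/Ca with 10 nM calcein and 400 μM CoCl2. Pretreated 60 min at 37 °C with 2 μM cyclosporin A or vehicle, then test compound for 30 min at 37 °C. Washed; mitochondrial calcein fluorescence by flow cytometry; means ± SEM, n = 6.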

HT-29 [2] = assay: Induction of cell cycle arrest in human HT-29 cells assessed as accumulation at G2/M phase at 10 uM by flow cytometry (reference value: 21%); type: functional
HT-29 [3] = assay: Induction of apoptosis in human HT-29 cells at 30 uM after 24 hrs by annexin V-FLUOS/propidium iodide staining-based flow cytometry in presence of alpha-tocopherol; type: functional, cell-based
How it was run: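 HT-29 cells co-incubated 24 h with 30 μM compound and antioxidant: glutathione 2.5 mM, α-tocopherol 50 μM, or ascorbic acid 500 μM. Phosphatidylserine externalization measured by annexin V-FLUOS/propidium iodide staining and flow cytometry. Means ± SEM, n = 3.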

HT-29 [4] = assay: Antiproliferative activity against human HT-29 cells assessed as cellular DNA content at 20 uM after 48 hrs by CyQUANT NF fluorescence assay in presence of PPAR siRNA; type: functional, cell-based
How it was run: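 HT-29 reverse-transfected with equimolar siRNA pool against PPARα, β/δ, γ (10 nM each) or 30 nM nonspecific siRNA, seeded 850 cells/well. After 48 h, 20 μM compound added for a further 48 h. Relative cell number from DNA content; means ± SD, n = 8.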

HT-29 [5] = assay: Induction of ROS generation in human HT-29 cells at 30 uM by CM-H2DCFDA staining-based fluorescence assay; type: functional, cell-based
How it was run: (§2)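 HT-29 (15 000 cells/well) loaded with 50 μM CM-H2DCFDA in PBS for 30 min at 37 °C, washed, then 60 min in phenol red-free DMEM/F-12. 30 μM compound added alone or with NAC 1 mM, GSH 2.5 mM, D3T 25 μM, α-tocopherol 50 μM or ascorbic acid 500 μM. Fluorescence 485/530 nm read kinetically at 37 °C for 22 h; area under curve; means ± SEM, n = 7.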

HT-29 [6] = assay: Increase in extracellular acidification rate in human HT-29 cells at 2 uM measured for 20 to 150 mins by time-resolved fluorescence assay relative to control; type: functional
How it was run: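 HT-29 cells seeded 80 000/well, incubated overnight at 37 °C without CO2. Washed and loaded with pH-sensitive time-resolved fluorescence probe in low-buffering medium (1 mM PBS pH 7.4, 20 mM glucose, salts), 10 min at 37 °C, then compound added, wells unsealed. Read 200 min at 37 °C; lifetime converted to pH, rate taken 20–150 min as H+ change/min; n = 8.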

HT-29 [7] = assay: Induction of ROS generation in human HT-29 cells at 30 uM by CM-H2DCFDA staining-based fluorescence assay in presence of 3H-1,2-dithiole-3-thione; type: functional, cell-based; how it was run: as §2
HT-29 [8] = assay: Induction of apoptosis in human HT-29 cells assessed as mitochondrial membrane depolarization at 30 uM by JC-1 dye-based fluorescence assay in presence of cyclosporinA; type: functional, cell-based
HT-29 [9] = assay: Induction of apoptosis in human HT-29 cells assessed as opening of mitochondrial permeability transition pore at 30 uM after 30 mins calcein/CoCl2 staining-based fluorescence assay in presence of cyclosporinA; type: functional, cell-based; how it was run: as §1
HT-29 [10] = assay: Antiproliferative activity against human HT-29 cells assessed as cellular DNA content at 20 uM after 48 hrs by CyQUANT NF fluorescence assay in presence of ascorbic acid; type: functional, cell-based
How it was run: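 HT-29 given concentration series of test compound with or without antioxidant (NAC 1 mM, GSH 2.5 mM, D3T 25 μM, α-tocopherol 50 μM, ascorbic acid 500 μM) for 48 h. Relative cell number from DNA-binding fluorescent dye; means ± SD, n = 4.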

`COc1c(CC=C(C)C)c(O)c(C(=O)O)c(CCc2ccccc2)c1CC=C(C)C` was tested, and the Activity (HT-29 [1]) was “Active”, the Activity (HT-29 [2]) was 7% and the Activity (HT-29 [3]) was “Active”. The Activity (HT-29 [4]) was “Active”, the Activity (HT-29 [5]) was “Active” and the “fold change (FC)” value (HT-29 [6]) was 3. For the same compound, the Activity (HT-29 [7]) was “inactive”, the Activity (HT-29 [8]) was “Active” and the Activity (HT-29 [9]) was “inactive”. The Activity (HT-29 [10]) was “Active”.
